Consider 27 molecules from ChEMBL document CHEMBL4118083, “Synthesis and anti-oxidant activity evaluation of (±)-Anastatins A, B and their analogs” (Eur J Med Chem, 2017).

The source made the active and inactive calls. The rule behind the calls is not given here.

Data set [1] has as its system PC-12. The experiment in a line: Cytoprotective activity against H2O2-induced oxidative damage in rat PC12 cells assessed as cell viability at 100 uM preincubated for 0.5 hrs followed by H2O2 addition measured after 2 hrs by MTT assay relative to control. The settings on record: read-out: Activity. The data set is classed as functional. The essentials:
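PC12 cells in RPMI-1640 with 10% FBS, plated at 5×10^5 per well, 24 h. Compound in DMSO added 0.5 h before 100 µM H2O2, then 2 h injury. MTT for 4 h, formazan dissolved in DMSO, OD 490 nm. Viability normalised to DMSO controls (100%). Mean of three independent experiments.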
In general terms: Tetrazolium dyes change colour on reduction, which living cells bring about.

A short description of data set [2]: Antioxidant activity assessed as vitamin-c equivalents of ferric ion reducing activity by measuring Fe2+ levels using Fe3+-TPTZ by FRAP assay. The data set is classed as functional. An outline of the steps:
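Ferric-TPTZ complex reduced to ferrous form, per earlier-described method. Calibration curve from serial dilution of vitamin C standard (100-600 […] as printed). Compound reducing power expressed as vitamin C equivalents, calculated from three independent experiments.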

The test system of data set [3] is PC-12. The experiment in a line: Cytotoxicity against rat PC12 cells assessed as effect on cell viability at 100 uM after 48 hrs by MTT assay. It is filed as cell-based. To be noted: pc-12, 48 h. The essentials: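 Rat PC12 cells at 5×10^5 per well, grown 24 h, then exposed 48 h to compound in DMSO. MTT added for 4 h, formazan dissolved in DMSO, absorbance 490 nm. Viability relative to DMSO-treated controls. Triplicate tests.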

The test system of data set [4] is PC-12. Kind of data set: Cytoprotective activity against H2O2-induced oxidative damage in rat PC12 cells assessed as reduction in morphological changes by measuring cell shrinkage at 10 to 100 uM preincubated for 0.5 hrs followed by H2O2 addition measured after 2 hrs. The data set is classed as functional, cell-based. The essentials:
(§1)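 PC12 cells plated 5×10^5 cells/well and grown 24 h, then given test agent (10 and 100 µM) for 0.5 h before 100 µM H2O2 for 2 h. Controls received medium with 0.1% DMSO. Cell shrinkage and blebbing were inspected by microscopy at 200×.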

The test system of data set [5] is PC-12. The experiment in a line: Cytoprotective activity against H2O2-induced apoptosis in rat PC12 cells assessed as late apoptotic cells at 100 uM preincubated for 0.5 hrs followed by H2O2 addition measured after 2 hrs by Annexin V-FITC/propidium iodide staining based flow cytometry (reference value: 57.5%). The data set is classed as functional. (A flow cytometer gives signals particle by particle.)

The subject of data set [6] is PC-12. Kind of data set: Cytoprotective activity against H2O2-induced apoptosis in rat PC12 cells assessed as early apoptotic cells at 100 uM preincubated for 0.5 hrs followed by H2O2 addition measured after 2 hrs by Annexin V-FITC/propidium iodide staining based flow cytometry (reference value: 3.2%). The data set is classed as functional.
Data set [7] relates to PC-12. The experiment in a line: Cytoprotective activity against H2O2-induced apoptosis in rat PC12 cells assessed as necrotic cells at 100 uM preincubated for 0.5 hrs followed by H2O2 addition measured after 2 hrs by Annexin V-FITC/propidium iodide staining based flow cytometry (reference value: 2%). The data set is classed as functional.
Data set [8] has as its system PC-12. Kind of data set: Cytoprotective activity against H2O2-induced apoptosis in rat PC12 cells assessed as live cells at 100 uM preincubated for 0.5 hrs followed by H2O2 addition measured after 2 hrs by Annexin V-FITC/propidium iodide staining based flow cytometry (reference value: 37.3%). The data set is classed as functional.
The subject of data set [9] is PC-12. Kind of data set: Cytoprotective activity against H2O2-induced apoptosis in rat PC12 cells assessed as early apoptotic cells at 10 uM preincubated for 0.5 hrs followed by H2O2 addition measured after 2 hrs by Annexin V-FITC/propidium iodide staining based flow cytometry (reference value: 3.2%). It is filed as functional.
For data set [10], the system named is PC-12. Kind of data set: Cytoprotective activity against H2O2-induced apoptosis in rat PC12 cells assessed as live cells at 10 uM preincubated for 0.5 hrs followed by H2O2 addition measured after 2 hrs by Annexin V-FITC/propidium iodide staining based flow cytometry (reference value: 37.3%). The data set is classed as functional.
The subject of data set [11] is PC-12. The experiment in a line: Cytoprotective activity against H2O2-induced apoptosis in rat PC12 cells assessed as necrotic cells at 10 uM preincubated for 0.5 hrs followed by H2O2 addition measured after 2 hrs by Annexin V-FITC/propidium iodide staining based flow cytometry (reference value: 2%). The data set is classed as functional.
The test system of data set [12] is PC-12. The experiment in a line: Cytoprotective activity against H2O2-induced apoptosis in rat PC12 cells assessed as late apoptotic cells at 10 uM preincubated for 0.5 hrs followed by H2O2 addition measured after 2 hrs by Annexin V-FITC/propidium iodide staining based flow cytometry (reference value: 57.5%). The data set is classed as functional.
Data set [13] deals with PC-12. Kind of data set: Cytoprotective activity against H2O2-induced oxidative damage in rat PC12 cells assessed as reduction in morphological changes by measuring membrane blebbing at 10 to 100 uM preincubated for 0.5 hrs followed by H2O2 addition measured after 2 hrs. The data set is classed as functional, cell-based. An outline of the steps:
as §1

Data set [14] has as its system PC-12. The experiment in a line: Cytoprotective activity against H2O2-induced apoptosis in rat PC12 cells assessed as apoptotic cells at 100 uM preincubated for 0.5 hrs followed by H2O2 addition measured after 2 hrs by Annexin V-FITC/propidium iodide staining based flow cytometry (reference value: 60.7%). The data set is classed as functional.

As for `O=C1c2c(O)cc(O)c(-c3ccc(O)c(O)c3)c2OC1Cc1ccc(O)c(O)c1` (centres undefined), the viability at 100 µM in the data set on PC-12 [1] came out at 100%. The Activity in data set [2] was 376 mgequiv/mmol.

Take `O=C1/C(=C/c2ccccc2)Oc2cc3oc4cc(O)c(O)cc4c3c(O)c21`: the Activity in data set [2] stood at 134 mgequiv/mmol.

Consider `O=c1cc(-c2ccc(O)cc2)oc2c1c(O)cc1oc3cc(O)c(O)cc3c12`, for which the Activity in data set [2] came to 137 mgequiv/mmol.

For the molecule `O=C1/C(=C/c2ccc(O)c(O)c2)Oc2cc3oc4cc(O)c(O)cc4c3c(O)c21`, the Activity in data set [2] amounted to 277 mgequiv/mmol. For the molecule `O=C1/C(=C/c2ccc(O)cc2)Oc2cc3oc4cc(O)c(O)cc4c3c(O)c21`, in data set [2], the Activity is 264 mgequiv/mmol. Turning to `O=c1cc(-c2ccc(O)cc2)oc2cc3oc4cc(O)c(O)cc4c3c(O)c12`, the Activity in [2] is 116 mgequiv/mmol. The same measure, in the same setting: the same measure for `O=C1/C(=C/c2ccc(O)cc2)Oc2c1c(O)cc(O)c2-c1ccc(O)c(O)c1`: 263 mgequiv/mmol. For the molecule `O=C1c2c(cc3oc4cc(O)c(O)cc4c3c2O)OC1Cc1ccc(O)c(O)c1` (centres undefined), the results for the Activity (in data set [2]; in the data set with PC-12 [3]) were 396 mgequiv/mmol and “Toxic”, respectively. Consider `O=C1/C(=C/c2ccccc2)Oc2c1c(O)cc1oc3cc(O)c(O)cc3c21`, for which, in data set [2], the Activity is 116 mgequiv/mmol. On the same count and under the same terms, in the case of `O=C1c2c(O)cc3oc4cc(O)c(O)cc4c3c2OC1Cc1ccccc1` (centres undefined) it was 262 mgequiv/mmol; in that of `O=c1cc(-c2ccc(O)cc2)oc2cc(O)c(-c3ccc(O)c(O)c3)c(O)c12`, 276 mgequiv/mmol; in that of `O=C1/C(=C/c2ccc(O)cc2)Oc2cc(O)c(-c3ccc(O)c(O)c3)c(O)c21`, 241 mgequiv/mmol. Consider `O=C1CC(c2ccc(O)cc2)Oc2cc3oc4cc(O)c(O)cc4c3c(O)c21` (racemic), for which, in data set [2], the Activity came to 260 mgequiv/mmol. The same measure, in the same setting: the same measure for `O=C1c2c(cc3oc4cc(O)c(O)cc4c3c2O)OC1Cc1ccccc1` (centres undefined): 227 mgequiv/mmol. In the case of `O=C(O)c1cc(O)c(O)c(O)c1` [GALLIC ACID], the outcome in the data set on PC-12 [4] and with PC-12 [13] was Active. The Activity in the data set on PC-12 [5] is 2.1%; in the data set on PC-12 [6] it was 0.7%; in the data set with PC-12 [7], 0.4%; in the data set on PC-12 [8], 96.7%; in data set [2], 333 mgequiv/mmol; with PC-12 [9] it was 2.5%. For the same molecule, the Activity in the data set on PC-12 [10] is reported as 85.8%; in the data set with PC-12 [11] it was 1.7%; in the data set with PC-12 [12], 10%. Regarding `O=C1/C(=C/c2ccccc2)Oc2cc(O)c(-c3ccc(O)c(O)c3)c(O)c21`, the Activity in [2] amounted to 237 mgequiv/mmol. Still for that read-out and setting: in the case of `O=C1c2c(O)cc3oc4cc(O)c(O)cc4c3c2OC1Cc1ccc(O)c(O)c1` (centres undefined) it was 373 mgequiv/mmol; in that of `O=c1cc(-c2ccc(O)cc2)oc2c(-c3ccc(O)c(O)c3)c(O)cc(O)c12`, 271 mgequiv/mmol. As to `O=C1c2c(cc(O)c(-c3ccc(O)c(O)c3)c2O)OC1Cc1ccc(O)c(O)c1` (centres undefined), the Activity in [2] stood at 394 mgequiv/mmol. `O=C1CC(c2ccc(O)cc2)Oc2c1c(O)cc1oc3cc(O)c(O)cc3c21` (racemic): in data set [2], the Activity was found to be 224 mgequiv/mmol. As for `O=C1c2c(cc3oc4cc(O)c(O)cc4c3c2O)OC1Cc1ccc(O)cc1` (centres undefined), in [2], the Activity stood at 253 mgequiv/mmol.

For `O=C1/C(=C/c2ccccc2)Oc2c1c(O)cc(O)c2-c1ccc(O)c(O)c1`, the Activity in [2] stood at 269 mgequiv/mmol. As to `O=C1/C(=C/c2ccc(O)c(O)c2)Oc2cc(O)c(-c3ccc(O)c(O)c3)c(O)c21`, the viability at 100 µM in the data set with PC-12 [1] amounted to 100%. The Activity in [2] stood at 372 mgequiv/mmol. Take `O=C1c2c(O)cc3oc4cc(O)c(O)cc4c3c2OC1Cc1ccc(O)cc1` (centres undefined): the Activity in data set [2] was found to be 248 mgequiv/mmol. On the same count and under the same terms, in the case of `O=C1/C(=C/c2ccc(O)c(O)c2)Oc2c1c(O)cc1oc3cc(O)c(O)cc3c21` it was 260 mgequiv/mmol. As for `O=C1/C(=C/c2ccc(O)c(O)c2)Oc2c1c(O)cc(O)c2-c1ccc(O)c(O)c1`, the result with PC-12 [4] and in the data set on PC-12 [13] was Active. Further, the Activity with PC-12 [7] was 0.4%; with PC-12 [8], 95.6%; in [2] it was 318 mgequiv/mmol; in the data set with PC-12 [9] it was 2.4%; in the data set on PC-12 [10], 93.6%; in the data set with PC-12 [11], 0.4%. Moreover, the Activity with PC-12 [14] amounted to 4.1%; in the data set on PC-12 [12], 3.5%.

As to `O=C1/C(=C/c2ccc(O)cc2)Oc2c1c(O)cc1oc3cc(O)c(O)cc3c21`, the Activity in data set [2] worked out at 270 mgequiv/mmol.
